From ChEMBL document CHEMBL1795232, “Benzoxazinones as potent positive allosteric AMPA receptor modulators: part I” (Bioorg Med Chem Lett, 2011) come the findings set out here.

Experiment [1] can be described thus: Displacement of [3H]AMPAKINE from AMPA receptor in rat forebrain.
The species named for experiment [2] is Rattus norvegicus. Kind of experiment: Positive allosteric modulation at AMPA receptor in Sprague-Dawley rat embryonic hippocampal neuron assessed as concentration required to double the steady-state current induced by glutamate by patch-clamp assay. Conditions: Hippocampus. The class given is tissue-based. The method, boiled down:
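Hippocampal neurons from E18 Sprague-Dawley rats, cultured 4-7 days, whole-cell voltage-clamped at -80 mV at room temperature. Cells were pretreated 20 s with saline or modulator by superfusion, then given 500 µM glutamate with or without modulator for 1 s. Mean plateau current at 600-900 ms was taken. EC2x is the concentration doubling the steady-state glutamate current.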
Background: The patch-clamp technique gives a direct electrical read-out from membranes.

The species entered for experiment [3] is Rattus norvegicus. As to the kind of experiment: Positive allosteric modulation at AMPA receptor in Sprague-Dawley rat adult hippocampal slice assessed as increase in field excitatory postsynaptic potential amplitude at 10 uM. To be noted: Hippocampus. It counts as tissue-based. A digest of the protocol:
(§1)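 Transverse hippocampal slices from adult male Sprague-Dawley rats (4-6 weeks) held on nylon net in a rapid-flow linear interface chamber. Schaffer-commissural fibers stimulated with paired pulses (200 ms interval) at 0.05 Hz. After a 20-30 min stable baseline, compound infused 30 min, then washed out with control ACSF. DMSO stocks diluted into ACSF. Read-out was percentage increase in fEPSP amplitude.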

For experiment [4], the species on record is Rattus norvegicus. Kind of experiment: Positive allosteric modulation at AMPA receptor in Sprague-Dawley rat adult hippocampal slice assessed as increase in field excitatory postsynaptic potential amplitude at 1 uM. It counts as tissue-based. To be noted: Hippocampus. A digest of the protocol: as §1
Experiment [5] is filed under the species Rattus norvegicus. Kind of experiment: Positive allosteric modulation at AMPA receptor in Sprague-Dawley rat adult hippocampal slice assessed as increase in field excitatory postsynaptic potential amplitude at 30 uM. The class given is tissue-based. To be noted: Hippocampus. A digest of the protocol: as §1
Experiment [6] is filed under the species Rattus norvegicus. As to the kind of experiment: Positive allosteric modulation at AMPA receptor in Sprague-Dawley rat adult hippocampal slice assessed as increase in field excitatory postsynaptic potential amplitude at 3 uM. It counts as tissue-based. To be noted: Hippocampus. The method, boiled down: as §1

By Ki is commonly meant a dissociation constant, usually derived from enzyme kinetics or from competition with a known ligand. On to `O=C1c2cc3c(cc2OCN1C1CCCC1)C(=O)N1CCCC1O3` (stereo unspecified), for which, in experiment [1], the inhibition constant Ki worked out at 163 µM. The Activity in experiment [2] worked out at 7 µM. As for `CC(C)CN1COc2cc3c(cc2C1=O)OC1CCCN1C3=O` (stereo unspecified), the Activity in experiment [2] was determined as 41 µM.

Turning to `O=C1c2cc3c(cc2OC2CCCN12)OC1CCCN1C3=O` (stereo unspecified), in experiment [2], the Activity worked out at 2.6 µM. `O=C1c2cc3c(cc2OCN1CCF)C(=O)N1CCCC1O3` (stereo unspecified) gave a Ki in experiment [1] of 33 µM. The results for the Activity in experiment [3] and in experiment [2] were 9% and 0.5 µM, respectively.

As to `O=C1c2cc3c(cc2OC2CCCN12)CCCO3` (stereo unspecified), the Activity in experiment [2] amounted to 1.1 µM. Consider `CCCN1COc2cc3c(cc2C1=O)OC1CCCN1C3=O` (stereo unspecified), for which, in experiment [1], the Ki amounted to 70 µM. The Activity in experiment [4] is 0%; in experiment [2], 2.5 µM. With `O=C1c2cc3c(cc2OCN1C1CC1)C(=O)N1CCCC1O3` (stereo unspecified), affinity in experiment [1] was put at a Ki of 26 µM. Further, the Activity in experiment [3] is 10%; in experiment [2], 0.8 µM.

In the case of `CN1COc2cc3c(cc2C1=O)OC1CCCN1C3=O` (stereo unspecified), the Ki in experiment [1] came out at 18 µM. Moreover, the values for the Activity in experiment [3] and in experiment [2] were 19% and 0.1 µM, respectively. The corresponding values for `CCN1COc2cc3c(cc2C1=O)OC1CCCN1C3=O` (stereo unspecified) are 20 µM, 17% and 0.2 µM. In the case of `C=CCN1COc2cc3c(cc2C1=O)OC1CCCN1C3=O` (stereo unspecified), in experiment [1], the affinity, expressed as Ki, was 18 µM. In addition, in experiment [2], the Activity stood at 0.5 µM. As for `O=C1c2cc3c(cc2OC2CCCN12)COCO3` (stereo unspecified), in experiment [2], the Activity is 1.1 µM.

Turning to `O=C1NCOc2cc3c(cc21)OC1CCCN1C3=O` (stereo unspecified), the Ki in experiment [1] stood at 225 µM. Besides, the Activity in experiment [5] came to 5%; in experiment [2] it was 5 µM. In the case of `CC(C)N1COc2cc3c(cc2C1=O)OC1CCCN1C3=O` (stereo unspecified), the Ki in experiment [1] was found to be 100 µM. In addition, the results for the Activity in experiment [3] and in experiment [2] were 3% and 0.9 µM, respectively. Compound `O=C1c2cc3c(cc2OCN1CC(F)(F)F)C(=O)N1CCCC1O3` (stereo unspecified) returned a Ki in experiment [1] of 330 µM. The Activity in experiment [4] was 0%; in experiment [2], 8.8 µM.

Turning to `COc1ccc(C(=O)N2CCCC2=O)cc1`, in experiment [2], the Activity was greater than 1000 µM. Still for that read-out and setting: with `O=C1c2cc3c(cc2OC2CCCN12)C(=O)N1CCCC1O3` (stereo unspecified) the figure was 0.06 µM; with `O=C1c2cc3c(cc2OC2CCCN12)OCOC3` (stereo unspecified), 22 µM.

Turning to `NS(=O)(=O)c1cc2c(cc1Cl)NC(C1CC3C=CC1C3)NS2(=O)=O` (stereo unspecified), the Activity in experiment [2] amounted to 1.6 µM. As for `C#CCN1COc2cc3c(cc2C1=O)OC1CCCN1C3=O` (stereo unspecified), the Activity was found to be 6% in experiment [6] and 0.25 µM in experiment [2]. For the same compound, affinity in experiment [1] was put at a Ki of 7 µM.

`O=C1c2cc3c(cc2OC2CCCN12)OCCO3` (stereo unspecified): in experiment [2], the Activity stood at 2.3 µM. As to `CC(CNS(=O)(=O)C(C)C)c1ccc(-c2ccsc2)cc1` (stereo unspecified), the Activity in experiment [2] amounted to 0.07 µM.
